Experimental data gathered from unrelated publications.
Compare with care: the assays were run in different laboratories.

Structure (SMILES) | tested on | test | system | setting | measurement | value
CCCCCCCCCC#CCCCCC(=O)O | Leishmania infantum | parasite growth | – | promastigote | EC50 | 102 µM
O=C(CCCCC1CCCCC1)CP(=O)(O)O | Bacillus anthracis | microbial growth | STERNE34F2 | – | MIC | 200 µg/mL
COC[C@@H](NC(C)=O)C(=O)NCc1ccc(OCc2ccccc2)cc1 | – | MES seizures | rat | oral | ED50 | < 10 mg/kg
Cn1cnc2nc(NCc3ccc(Cl)c(Cl)c3)[nH]c(=O)c21 | Bifidobacterium | microbial growth, agar dilution | – | 48 h | MIC | > 32 µg/mL
O=C1NN=C(N=Cc2ccccc2O)C1=NNn1c(-c2ccccc2)nc2ccccc2c1=O | Vibrio cholerae | microbial growth, broth dilution | – | 24 h | MIC | 55.4 µM
CN[C@H](CC(C)C)C(=O)N[C@H]1C(=O)N[C@@H](CC(N)=O)C(=O)N[C@H]2C(=O)N[C@H]3C(=O)N[C@H](C(=O)N[C@H](C(=O)O)c4cc(O)cc(O)c4-c4cc3ccc4O)[C@H](O)c3ccc(c(Cl)c3)Oc3cc2cc(c3O[C@@H]2O[C@H](CO)[C@@H](O)[C@H](O)[C@H]2O[C@H]2C[C@](C)(N)[C@H](O)[C@H](C)O2)Oc2ccc(cc2Cl)[C@H]1O | Streptococcus pyogenes | microbial growth | – | – | MIC | 0.25 µg/mL
CC[C@H]1OC(=O)[C@H](C)[C@@H](O[C@H]2C[C@@](C)(OC)[C@@H](O)[C@H](C)O2)[C@H](C)[C@@H](O[C@@H]2O[C@H](C)C[C@H](N(C)C)[C@H]2O)[C@](C)(O)C[C@@H](C)C(=O)[C@H](C)[C@@H](O)[C@]1(C)O | Bacillus anthracis | microbial growth | 34F2 | – | MIC | 3.13 µM
CC(=O)C1=C(O)C(CC(C)C)NC1=O (stereo not shown) | Stenotrophomonas maltophilia | microbial growth | ATCC13637 | – | MIC | > 200 µg/mL
OC[C@H]1O[C@@H](n2cnc3c(NC4CCCC4)ncnc32)[C@H](O)[C@@H]1O | – | MES seizures | rat | oral | ED50 | > 10 mg/kg
CCCC(=O)CP(=O)(O)O | Bacillus anthracis | microbial growth | STERNE34F2 | – | MIC | 100 µg/mL
CC1=NN(CNc2ccc(Cl)cc2)C(=O)C1=NNn1c(-c2ccccc2)nc2ccccc2c1=O | Vibrio cholerae | microbial growth, broth dilution | – | 24 h | MIC | 103 µM
CCCCCCCCCCCCCCCC(=O)CP(=O)(O)O | Bacillus anthracis | microbial growth | STERNE34F2 | – | MIC | 1.56 µg/mL
CCOC(=O)Nc1ccc(NCc2ccc(F)cc2)cc1N | – | MES seizures | rat | oral | ED50 | 12.1 mg/kg
CCCCCCCCCCCCCCCC(=O)NS(=O)(=O)Oc1ccc(OC)cc1 | Bacillus anthracis | microbial growth | STERNE34F2 | – | MIC | 3.12 µg/mL
COc1ccc2cc1Oc1cc(ccc1OC)CCC(N[C@@H]1CCCc3ccccc31)CCCC2 (stereo partly shown) | Streptococcus pyogenes | microbial growth, broth dilution | ATCC700294 | – | MIC | > 100 µg/mL
CC1=NN(CNc2c(O)c(S(=O)(=O)O)cc3ccccc23)C(=O)C1=NNn1c(-c2ccccc2)nc2ccccc2c1=O | Vibrio cholerae | microbial growth, broth dilution | – | 24 h | MIC | 83.7 µM
CCCCCCCCCCCC(=O)NP(=O)(O)O | Bacillus anthracis | microbial growth | STERNE34F2 | – | MIC | > 200 µg/mL
CC1=NN(CNC(=O)c2ccccc2)C(=O)C1=NNn1c(-c2ccccc2)nc2ccccc2c1=O | Vibrio cholerae | microbial growth, broth dilution | – | 24 h | MIC | 51.9 µM
O=C(CCCCC1CCCCC1)NP(=O)(O)O | Bacillus anthracis | microbial growth | STERNE34F2 | – | MIC | > 200 µg/mL
